Source: PubChem BioAssay
Inconclusive results are not listed.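 How the source made its calls, unless noted: active means viability increase at or above a cutoff of the median across tested compounds plus 3 SD (cut at about 8.5% in these data, passing the limit was not always enough); inconclusive means some gains above the cutoff, reason not given; inactive means the rest.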

Experiments:
[1] = S. cerevisiae growth inhibition in permissive medium (OD615), pilot counter-assay for S. cerevisiae lifespan shortening project, permissive growth control (AID 705;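 active means growth inhibition above 25% in both replicates, a cutoff set 3 SD above the mean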); conditions: OD615, 24 h, at 10 µM, active compounds read high
Summary of the method: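 System – S. cerevisiae with engineered DeaD lifespan system · Buffer or medium – SC raffinose/galactose permissive medium · Schedule – cells pre-grown 4 h, then 24 h compound exposure, 30 °C humidified · Technique – culture turbidity as optical density at 615 nm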

[2] = S. cerevisiae growth inhibition in restrictive medium, OD615, pilot screen, restrictive growth control, yeast lifespan reduction project (AID 706;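 active means growth inhibition above a set limit, 3 SD over mean compound inhibition, in both replicates, cut at about 43% in these data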;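 further: modified DeaD lifespan yeast strain shifted to restrictive glucose medium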); conditions: OD615, 48 h, at 10 µM, active compounds read high
Summary of the method: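 Material: engineered S. cerevisiae DeaD strain / Medium: glucose-based CSMM-D restrictive medium / Compound: single dose of 10 µM compound final, 0.25% DMSO / Timing: 4 h pre-incubation, 48 h exposure at 30 °C / Technique: OD615 absorbance reading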

[3] = doxorubicin toxicity protection in MRP-1 cells – H69AR cells, CellTiter-Glo, duplicate, MRP-1 activator project, pilot screen (AID 807); conditions: H69AR viability with doxorubicin, CellTiter-Glo luminescence; at 10 µM; active compounds read high;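 further: compound pretreatment 18-22 h then 72 h combined with doxorubicin; 0% = doxorubicin alone and 100% = vehicle without doxorubicin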
[4] = viability of HCT116 without oncogenic beta-catenin – human colon tumor cells, pilot screen (AID 823;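 active means cell viability at or below a set limit in both duplicate runs, the limit being the all-compound median minus 4 SD, cut at about 23% in these data, passing the limit was not always enough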;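 further: 0% = wells killed by 20 µM Hyamine and 100% = untreated DMSO cell wells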); conditions: HCT116 beta-catenin knockout viability, CellTiter-Glo, 60 h; at 10 µM; active compounds read low
[5] = viability of PTEN-null HCT116 cells – cell-based, HCT116 clonal line, CellTiter-Glo, pilot screen (AID 824;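 active means viability at or below 27.92% in each of two runs, the all-compound median minus 4 SD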;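 further: 0% = 20 µM Hyamine control and 100% = vehicle cell control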); conditions: HCT116 PTEN-deleted viability, 60 h, at 10 µM, active compounds read low
[6] = RAM pathway blockade in budding yeast – dse1pr::URA3 reporter, 5-FOA selection, pilot screen (AID 869;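 active means inhibition over a set limit, the all-compound mean plus 3 SD, in both replicate runs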;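 further: 0% = DMSO wells with no growth and 100% = 10 µM 1-NA-PP1 with full growth; RAM network block rescues cells from 5-FOA so hits raise OD615 growth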); conditions: S. cerevisiae dse1pr::URA3 5-FOA growth, OD615, 2 d; at 10 µM; active compounds read high; strain carries analog-sensitive mutant Cbk1 kinase
[7] = RAM signaling pathway blockade in yeast – S. cerevisiae, Pdr1DBD-CYC8 efflux-inhibited sensitized strain, primary screen (AID 1298;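 active means RAM network inhibition above 8.4% in each of two replicates, 3 SD over the compound average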;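 further: 0% = DMSO untreated cells without growth and 100% = 10 µM 1-NA-PP1 full growth; higher means more yeast growth rescued from 5-FOA killing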); conditions: S. cerevisiae cbk1-as DSE1-URA3 strain, 5-FOA growth OD615, 2 d; at 50 µM; active compounds read high

Cc1cc(OCC(=O)N(C)C)c2c(-c3ccccc3)cc(=O)oc2c1
inactive: growth inhibition [1] -3.89% | growth inhibition [2] 2.71% | viability increase [3] -3.03% | viability [4] 97.4% | viability [5] 94.7% | inhibition [6] 0.915% | RAM network inhibition [7] 5.21%

O=c1nc(-c2ccccc2)cn[nH]1
inactive: growth inhibition [1] -4.61% | growth inhibition [2] -4.27% | viability increase [3] -0.11% | viability [4] 101% | viability [5] 105% | inhibition [6] 1.29% | RAM network inhibition [7] 2.6%

Cc1ccc(C)c(NC(=O)CS(=O)(=O)c2c[nH]c3ccccc23)c1
inactive: growth inhibition [1] -9.01% | growth inhibition [2] -31.9% | viability increase [3] -2.95% | viability [4] 96.5% | viability [5] 93.5% | inhibition [6] 2.13% | RAM network inhibition [7] -0.27%

COc1cc(C(=O)NCCc2cn3ccccc3n2)cc(OC)c1OC
inactive: growth inhibition [1] -9.42% | growth inhibition [2] -6.93% | viability increase [3] -2.78% | viability [4] 98.4% | viability [5] 95.9% | inhibition [6] 2.1% | RAM network inhibition [7] 2.62%

COc1ccc(S(=O)(=O)Cc2ccc(C(=O)NC(C)C)o2)cc1
inactive: growth inhibition [1] -1.35% | growth inhibition [2] 0.215% | viability increase [3] 1.22% | viability [4] 108% | viability [5] 99.6% | inhibition [6] -0.2% | RAM network inhibition [7] 1.2%

O=C(Nc1sc2c(c1C(=O)O)CCCC2)c1cccs1
inactive: growth inhibition [1] 5.62% | growth inhibition [2] 15.9% | viability increase [3] -1.03% | viability [4] 79.5% | viability [5] 57% | inhibition [6] -1.22% | RAM network inhibition [7] -2.15%

O=C1CNC(=O)/C1=C\N1CCN(C(c2ccccc2)c2ccccc2)CC1
inactive: growth inhibition [1] 5.72% | growth inhibition [2] 9.98% | viability increase [3] -2.16% | viability [4] 99.2% | viability [5] 101% | inhibition [6] 2.48% | RAM network inhibition [7] 1.6%

Brc1ccc(OCCOCCN2CCOCC2)cc1
inactive: growth inhibition [1] -13.4% | growth inhibition [2] -8.66% | viability increase [3] 2.95% | viability [4] 91.7% | viability [5] 93% | inhibition [6] 0.12% | RAM network inhibition [7] 1.24%

C=C1CC2C=C(NC(C)=O)CC(C1)C2 (stereo unspecified)
inactive: growth inhibition [1] -18.7% | growth inhibition [2] -12.7% | viability increase [3] -0.27% | viability [4] 98.6% | viability [5] 95.6% | inhibition [6] 1.1% | RAM network inhibition [7] 4.47%

CCOc1ccc(/C(=N\O)C(C)NO)cc1 (stereo unspecified)
inactive: growth inhibition [1] -16.4% | growth inhibition [2] -10.4% | viability increase [3] 1.06% | viability [4] 87.9% | viability [5] 97.1% | inhibition [6] 0.925% | RAM network inhibition [7] 3.88%

CCOC(=O)N1CCN(C(=O)Cc2ccc(Cl)cc2)CC1
inactive: growth inhibition [1] 3.9% | growth inhibition [2] -5.01% | viability increase [3] -1.27% | viability [4] 99.2% | viability [5] 95.3% | inhibition [6] 2.03% | RAM network inhibition [7] 6.67%

C=CCn1c(=N)c(C(=O)NCCCOC)cc2c(=O)n3cccc(C)c3nc21
inactive: growth inhibition [1] 2.23% | growth inhibition [2] 0.115% | viability increase [3] -2.3% | viability [4] 83.8% | viability [5] 88.5% | inhibition [6] 0.4% | RAM network inhibition [7] -0.47%

COCc1nnc(SCC(=O)Nc2cccc(Cl)c2C)n1-c1ccccc1
inactive: growth inhibition [1] -5.62% | growth inhibition [2] -13% | viability increase [3] -0.41% | viability [4] 107% | viability [5] 93.3% | inhibition [6] 0.57% | RAM network inhibition [7] 3.49%

Cc1ccc(S(=O)(=O)N2CCCC(C(=O)O)C2)s1 (stereo unspecified)
inactive: growth inhibition [1] -4.2% | growth inhibition [2] -4.86% | viability increase [3] 1.27% | viability [4] 97% | viability [5] 99.6% | inhibition [6] 0.59% | RAM network inhibition [7] -1.67%

COCc1cc(C)nc2sc(C(=O)N3CCN(c4ccccc4)CC3)c(N)c12
inactive: growth inhibition [1] -3.52% | growth inhibition [2] 2.86% | viability increase [3] -0.4% | viability [4] 89% | viability [5] 86.8% | inhibition [6] 1.76% | RAM network inhibition [7] 3.05%

CSc1ccc(C2C(C#N)=C(N)N(c3ccccc3)C3=C2C(=O)CCC3)cc1 (stereo unspecified)
inactive: growth inhibition [1] -11.5% | growth inhibition [2] -19.7% | viability increase [3] -7.43% | viability [4] 69.5% | viability [5] 74.6% | inhibition [6] 1.18% | RAM network inhibition [7] 2.23%

COc1ccc(N(CC(=O)NCc2cccnc2)S(=O)(=O)c2c(C)nn(C)c2C)cc1
inactive: growth inhibition [1] -19.9% | growth inhibition [2] -19.4% | viability increase [3] -1.49% | viability [4] 98.5% | viability [5] 95.2% | inhibition [6] 1.57% | RAM network inhibition [7] 7.6%

COc1ccc(OC)c2sc(NC(=O)C3CC3)nc12
inactive: growth inhibition [1] 1.08% | growth inhibition [2] 5.55% | viability increase [3] -3.24% | viability [4] 99.7% | viability [5] 90.3% | inhibition [6] 1.25% | RAM network inhibition [7] 6.06%

Cc1nn(C(=O)CN2C(=O)c3ccccc3C2=O)c(C)c1Br
inactive: growth inhibition [1] -4.13% | growth inhibition [2] 3.1% | viability increase [3] -1.05% | viability [4] 101% | viability [5] 103% | inhibition [6] 0.84% | RAM network inhibition [7] 4.29%

O=S(=O)(Nc1ccc(O)cc1)c1cccc2cccnc12
inactive: growth inhibition [1] -1.12% | growth inhibition [2] -4.81% | viability increase [3] -1.95% | viability [4] 93.9% | viability [5] 87% | inhibition [6] 2.25% | RAM network inhibition [7] 0.83%

O=C(NCc1ccco1)c1ccc2c(c1)N(Cc1ccccc1)C(=O)CS2=O (stereo unspecified)
inactive: growth inhibition [1] -4.13% | growth inhibition [2] 3.41% | viability increase [3] 3.66% | viability [4] 97.8% | viability [5] 82.6% | inhibition [6] 0.885% | RAM network inhibition [7] 1.29%

Cc1ccc2cc(-c3noc(C4CCCCC4)n3)c(=O)[nH]c2c1
inactive: growth inhibition [1] -10.9% | growth inhibition [2] -13% | viability increase [3] -2.36% | viability [4] 112% | viability [5] 104% | inhibition [6] 3.56% | RAM network inhibition [7] 4.76%

COC(=O)C1=C(C)N(C)C(=O)NC1c1ccc(O)c(OC)c1 (stereo unspecified)
inactive: growth inhibition [1] 0.58% | growth inhibition [2] -7.74% | viability increase [3] -0.98% | viability [4] 105% | viability [5] 98.9% | inhibition [6] 0.425% | RAM network inhibition [7] 6.2%

COC(=O)c1c(NC(=O)C2CC2)sc2c1CCN(C(C)=O)C2
inactive: growth inhibition [1] -10.8% | growth inhibition [2] -31.3% | viability increase [3] -0.44% | viability [4] 105% | viability [5] 91.6% | inhibition [6] 1.98% | RAM network inhibition [7] -1.38%

Cc1ccc(-c2nc(NC(=O)CSc3nnc(C)s3)ns2)cc1
inactive: growth inhibition [1] -5.46% | growth inhibition [2] 2.65% | viability increase [3] -0.8% | viability [4] 123% | viability [5] 102% | inhibition [6] 0.34% | RAM network inhibition [7] 2.66%

COc1cccc(-n2nnc3c(=O)n(CC(=O)NCC4CCCO4)cnc32)c1 (stereo unspecified)
inactive: growth inhibition [1] 2.81% | growth inhibition [2] -2.83% | viability increase [3] 0.22% | viability [4] 101% | viability [5] 93.7% | inhibition [6] -0.415% | RAM network inhibition [7] 5.27%

Oc1ccccc1CNc1nc2ccccc2n1CCN1CCCCC1
inactive: growth inhibition [1] -15.8% | growth inhibition [2] -9.88% | viability increase [3] -8.6% | viability [4] 52.5% | viability [5] 48.8% | inhibition [6] 2.86% | RAM network inhibition [7] 1.77%

CC1(C)CC(=O)C=C(NC2CC(C)(C)NC(C)(C)C2)C1
inactive: growth inhibition [1] -11.6% | growth inhibition [2] -15.2% | viability increase [3] -0.93% | viability [4] 102% | viability [5] 98.8% | inhibition [6] 1.32% | RAM network inhibition [7] 3.08%

O=C(O)c1cc2nc(C3CC3)cc(C(F)(F)F)n2n1
inactive: growth inhibition [1] -2.34% | growth inhibition [2] -2.47% | viability increase [3] 0.62% | viability [4] 102% | viability [5] 90.1% | inhibition [6] 1.67% | RAM network inhibition [7] -2.13%

Cn1c(NC(=O)C2CC2)cc(=O)n(C)c1=O
inactive: growth inhibition [1] 0.21% | growth inhibition [2] 1.9% | viability increase [3] -0.62% | viability [4] 99% | viability [5] 104% | inhibition [6] 1.01% | RAM network inhibition [7] -1.84%

COc1ccc(-c2nc(CS(=O)CC(=O)N3CCc4ccccc4C3)c(C)o2)cc1 (stereo unspecified)
inactive: growth inhibition [1] 2.66% | growth inhibition [2] 32.7% | viability increase [3] -2.66% | viability [4] 85.6% | viability [5] 88.8% | inhibition [6] 1.13% | RAM network inhibition [7] 3.48%

CCN1CCc2c(sc(NC(=O)c3ccc(S(=O)(=O)N4CCOCC4)cc3)c2C(N)=O)C1
inactive: growth inhibition [1] -2.02% | growth inhibition [2] -1.51% | viability increase [3] -2.7% | viability [4] 86.8% | viability [5] 87.2% | inhibition [6] 1.45% | RAM network inhibition [7] 0.16%

CCN1c2ccccc2NC2C1C(C(C)=O)C(=O)N2c1ccc(Cl)cc1 (stereo unspecified)
inactive: growth inhibition [1] -2.96% | growth inhibition [2] -9.21% | viability increase [3] -5.03% | viability [4] 84.3% | viability [5] 72.2% | inhibition [6] 1.32% | RAM network inhibition [7] 5.6%
